Hits are enriched below; roughly 3.1% of the tested compounds scored in any of these assays.
hERG protect = compounds protecting human hERG from proarrhythmic drug block; CHO-hERG, FluxOR thallium flux, dofetilide IC70 present; activation (rescue from dofetilide block), less the hit threshold, % at 10 µM; 0.51% of 310,000 active;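 active = activation above the mean of controls blocked by dofetilide plus 5 SD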;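 note: thallium influx through hERG after potassium depolarization seen as dye fluorescence rise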
KCNQ1 act = potentiators or activators of human KCNQ1 potassium channel; 0.35% of 310,000 active; P51787; B-score at 10 µM; CHO-K1 KCNQ1, thallium flux FluxOR fluorescence; hits give high values;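 active = fluorescence ratio B-score, a plate-corrected score, at least three library SD, with initial intensity B-score within 5 SD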
Target sequence (P51787 whole entry, looked up): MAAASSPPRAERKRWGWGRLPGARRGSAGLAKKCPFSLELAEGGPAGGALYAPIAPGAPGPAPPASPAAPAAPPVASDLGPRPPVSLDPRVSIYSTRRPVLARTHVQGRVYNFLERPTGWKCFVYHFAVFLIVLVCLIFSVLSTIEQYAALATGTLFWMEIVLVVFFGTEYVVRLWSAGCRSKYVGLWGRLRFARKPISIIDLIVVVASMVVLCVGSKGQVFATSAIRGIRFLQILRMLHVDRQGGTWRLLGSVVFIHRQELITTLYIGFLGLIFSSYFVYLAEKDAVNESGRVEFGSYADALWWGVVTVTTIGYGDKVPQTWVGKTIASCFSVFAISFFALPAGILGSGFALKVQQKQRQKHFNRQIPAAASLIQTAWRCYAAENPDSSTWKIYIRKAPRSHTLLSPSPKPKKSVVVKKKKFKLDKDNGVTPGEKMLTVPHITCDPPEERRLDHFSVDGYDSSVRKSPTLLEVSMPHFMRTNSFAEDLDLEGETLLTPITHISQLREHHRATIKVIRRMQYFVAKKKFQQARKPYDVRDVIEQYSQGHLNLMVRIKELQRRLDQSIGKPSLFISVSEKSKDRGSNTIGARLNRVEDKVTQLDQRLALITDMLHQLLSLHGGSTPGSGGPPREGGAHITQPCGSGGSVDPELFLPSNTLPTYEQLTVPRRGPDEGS
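Material: CHO-K1 cells stably expressing KCNQ1. Medium: assay buffer for compound exposure, DMSO matched across wells. Reagent: K+/Tl+ depolarizing stimulus. Compound dosing: single-concentration screen. Times: 37 °C overnight plating, 90-min dark dye load, 20-min compound pretreatment. Technique: FluxOR Tl+ flux fluorescence.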
KCNQ1 block = human KCNQ1 channel inhibition | P51787 | CHO-K1 KCNQ1, FluxOR thallium flux fluorescence; hits give high values | B-score at 10 µM | 1.3% of 310,000 active;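 active = compounds whose thallium flux B-score, printed positive for inhibition, exceeds three library SD while starting fluorescence stays within three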;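 note: channel opened by potassium depolarization with thallium stimulus after 20 min compound exposure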
KCNK3 block = human KCNK3 channel inhibition, primary screen; B-score at 10 µM; 0.84% of 340,000 active; CHO-KCNK3 thallium flux, FluxOR fluorescence; hits give low values;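 active = B-score under library mean minus 4 SD, starting fluorescence ratio at most library mean plus 5 SD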;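 note: more negative B-score means stronger inhibition of thallium flux through KCNK3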
KCNK9 inh = inhibitors of human KCNK9 two-pore domain potassium channel. Q9NPC2. HEK293 KCNK9, FluxOR thallium flux fluorescence; hits give low values. B-score at 10 µM. 1.2% of 310,000 active. AID 488922;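 active = ratio B-score over 3 SD below the library mean, with starting fluorescence within 5 SD of its mean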;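 note: negative B-score means less thallium flux so channel inhibition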
KCNK9 inh conf = human KCNK9 inhibitor confirmation | HEK293 KCNK9 cells, FluxOR thallium flux fluorescence | shares compounds with KCNK9 inh | 43% of 4,900 active | inhibition, % at 10 µM;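 active = thallium signal inhibited by more than 5 SD of the compound-free buffer control wells, on both duplicate plates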;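 note: 0% = assay buffer control wells without compound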
Kir2-1 spec = tests whether KCNK9 modulators also affect mouse Kir2.1; Kir2.1 cells, FluxOR thallium flux fluorescence; 4% of 4,900 active; shares compounds with KCNK9 inh; inhibition, % at 10 µM;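 active = thallium signal drop more than 5 SD beyond the mean of the no-compound control wells, seen in both duplicate plates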;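 note: signal is fluorescence rise after thallium addition divided by baseline fluorescence; plate controls were assay buffer only for no effect and full block by chlorpromazine control for full effect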
KCNK9 uninduced = non-induced cell nonspecific activity of KCNK9 modulators | shares compounds with KCNK9 inh | non-induced KCNK9-HEK293, FluxOR thallium flux | inhibition, % at 10 µM | 40% of 4,900 active;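 active = thallium signal drop beyond 5 SD of the untreated control mean, on both duplicate plates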;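 note: plate controls were buffer only IC0 wells for no effect and SID17386958 at its maximal inhibitory level for full effect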
Starred values were filed as active, the others as inactive; i = inactive; . = not tested or not shown.

SMILES | hERG protect | KCNQ1 act | KCNQ1 block | KCNK3 block | KCNK9 inh | KCNK9 inh conf | Kir2-1 spec | KCNK9 uninduced
NC(=O)CSc1nnc(-c2cccc(S(=O)(=O)N3CCCCC3)c2)o1 | -11.1 | i | i | i | i | . | . | .
Cc1c(C(N)=O)c(-c2ccccc2)nn1-c1ccccc1 | -7.2 | i | i | i | i | . | . | .
COc1cc(-c2csc(NC3CCCCC3)n2)cc(OC)c1OC | -11.8 | i | i | i | i | i | i | i
O=C(c1ccc(Cl)c(S(=O)(=O)N2CCCC2)c1)N1CCN(Cc2ccccc2)CC1 | . | . | . | i | . | . | . | .
O=C(CNC(c1ccccc1)c1ccccc1)Nc1ccccc1-c1ccccc1 | -13.9 | i | i | i | -12* | 25.5%* | i | 42.5%*
COc1ccc(OCCSc2nnc(C)n2-c2ccccc2)cc1 | -6.3 | i | i | i | i | i | i | i
CC1Cc2ccccc2N1C(=O)C1CCCN(S(=O)(=O)c2cccc3nsnc23)C1 (stereo not drawn) | -9.5 | i | i | i | i | i | i | i
Cc1ccc(C)c(C2=CSC3=NS(=O)(=O)CCN23)c1 | -17.4 | i | i | i | i | . | . | .
NC(=S)N=Nc1c(O)n(Cc2ccccc2)c2ccccc12 | -4.4 | i | i | i | i | . | . | .
O=C(C1CCCCC1)N1CCCC(c2nc3c(nnn3Cc3ccccc3)c(=O)[nH]2)C1 (stereo not drawn) | -15.7 | i | i | i | i | . | . | .
C=C1CC2C(=O)N(Cc3ccccc3)C(C(=O)OCC)(C(=O)OCC)C1N2C(=O)OC(C)(C)C (stereo not drawn) | -9.2 | i | i | i | -11.7* | 47.0%* | i | 37.0%*
CSc1ccccc1NC(=O)c1ccc(CN2CCOCC2)cc1 | -5.1 | i | i | i | -10.6* | i | i | i
CCc1ccc(NC(=S)N(CCN2CCCCC2)Cc2ccco2)cc1 | -11.9 | i | i | i | -8.83* | 41.0%* | i | 40.5%*
CN(C)c1ccc(NC(=O)CN2CCC(N3CCCCC3)CC2)cc1 | -8.4 | i | i | i | i | . | . | .
CCN(Cc1ccccc1)C(=O)COc1cc(=O)n(CC)c2ccccc12 | -8.4 | i | i | i | i | i | i | i
O=C(OCC(=O)N1CCCCCC1)c1ccc(Cl)c(S(=O)(=O)N2CCCC2)c1 | -4.4 | i | i | i | i | i | i | i
Cc1noc(C)c1CSCC(=O)N(C)CC(=O)Nc1ccc(Cl)c(C(F)(F)F)c1 | -14.7 | i | i | i | -10.3* | 51.5%* | i | 24.0%*
Cc1ccc(Cl)cc1Nc1nc(-c2sc(NC(=O)c3ccco3)nc2C)cs1 | -29.2 | i | i | i | -11.8* | 34.5%* | i | i
O=C(O)c1cccc2c1C(=O)c1cccc3snc-2c13 | -8.0 | i | i | i | i | . | . | .
O=C(Cc1ccc([N+](=O)[O-])cc1)Nc1cccc(C(=O)N2CCCCC2)c1 | . | . | . | i | . | . | . | .
CCCCOc1ccccc1NC(=O)c1scc2c1OCCO2 | -20.0 | i | i | i | -11.7* | 47.5%* | i | 36.0%*
Cc1ccc(SCC(=O)NCCSCc2ccccc2)cc1 | -9.9 | i | i | i | i | i | i | i
CCCn1c2ccccc2c2cnn(CC(=O)NCCCN3CCN(c4ccccc4)CC3)c(=O)c21 | -15.2 | i | i | i | i | . | . | .
O=S(=O)(c1cccc2nsnc12)N1CCN(Cc2ccccc2)CC1 | -8.0 | i | i | i | i | i | i | i
O=C(c1ccc(Cl)c(S(=O)(=O)N2CCCCC2)c1)N1CCN(Cc2ccccc2)CC1 | -3.3 | i | i | i | i | i | i | i
SMILES | hERG protect | KCNQ1 act | KCNQ1 block | KCNK3 block | KCNK9 inh | KCNK9 inh conf | Kir2-1 spec | KCNK9 uninduced
COC(=O)[C@@H](Cc1c[nH]c2ccccc12)NC(=O)C1CCCN(S(=O)(=O)c2ccc(C)cc2)C1 (stereo partly drawn) | -5.0 | i | i | i | i | . | . | .
CCC1CCCCN1C(=O)CCNC(=O)Cn1cnc2ccccc2c1=O (stereo not drawn) | -6.4 | i | i | i | i | . | . | .
COc1cccc(-c2cc(C(F)(F)F)n3nc(C(=O)N4CCCCC4c4cccnc4)cc3n2)c1 (stereo not drawn) | -11.3 | i | i | i | -8.1* | 42.0%* | i | i
O/N=C/Cc1[nH]c2ccccc2c1-c1ccccc1 | -6.0 | i | i | i | -9.06* | 47.0%* | i | i
Cc1ccc(C)c(OCC(O)CN2CCC(CN3C(=O)c4cccc5cccc(c45)C3=O)CC2)c1 (stereo not drawn) | -22.5 | i | i | i | i | i | i | i
NC(=O)c1cc(NC(=O)CCCc2nc3ccccc3s2)cc(C(N)=O)c1 | -14.7 | i | i | i | i | . | . | .
Cc1ccc(-c2nc(C3CCN(S(=O)(=O)c4ccc(C(C)(C)C)cc4)CC3)no2)cc1 | -6.7 | i | i | i | i | i | i | i
CC[C@]12c3[nH]c4cc(-c5ccco5)ccc4c3CCN1C(=O)[C@@H](CC(=O)NCCCn1ccnc1)C[C@@H]2C(=O)N1CCN(C(=O)c2ccco2)CC1 | . | . | . | i | . | . | . | .
Cc1cc(Cl)ccc1C(=O)C1CCCN(C(=O)c2n[nH]c3c2CCCC3)C1 (stereo not drawn) | -3.9 | i | i | i | i | i | i | i
CCc1ccc(CN2CCCC(C(=O)Nc3ccccc3-c3ccc(OC)cc3)C2)o1 (stereo not drawn) | -11.7 | i | i | i | -8.73* | i | i | 28.0%*
Cc1occc1C(=O)N1CCCC(Nc2ccc(F)c(F)c2)C1 (stereo not drawn) | -10.4 | i | i | i | i | . | . | .
COc1ccc(-c2noc(C3CCCN(C(=O)c4cccc(C)c4)C3)n2)cc1 (stereo not drawn) | -4.0 | i | i | i | i | i | i | i
Cc1ccc(SCCN2CCN(CCc3ccccc3)CCC2=O)cc1 | -11.0 | i | i | i | i | i | i | i
OC(COC(c1ccc(Cl)cc1)c1ccc(Cl)cc1)CN1CCN(c2ccccn2)CC1 (stereo not drawn) | -34.1 | i | i | i | i | i | i | i
CCOC(=O)/C(=N\Nc1cccc(C(F)(F)F)c1)N1CCOCC1 | -9.2 | i | i | i | i | . | . | .
